Source: ChEMBL document CHEMBL2331269, “Design and synthesis of amphiphilic xanthone-based, membrane-targeting antimicrobials with improved membrane selectivity” (J Med Chem, 2013)
≈ marks a conversion by molar mass, not a printed value. Calls of active or inactive are those of the source. The rule behind the calls is not given here.

What was measured:
[1] = Selectivity index, ratio of HC50 for rabbit erythrocyte to MIC99 for Streptococcus faecium ATCC 10541; format: functional
[2] = test system: Klebsiella pneumoniae; assay: Antibacterial activity against Klebsiella pneumoniae ATCC 10031 after 20 to 22 hrs by CLSI broth macro-dilution method; format: functional
[3] = test system: Staphylococcus aureus; assay: Antibacterial activity against Staphylococcus aureus ATCC 700699 at 4 X MIC after 20 to 22 hrs; format: functional, organism-based
[4] = Toxicity against New Zealand White rabbit corneal epithelium assessed as effect on wound closure at 50 ug/ml by Slit lamp photography relative to control; format: tissue-based, Oryctolagus cuniculus, Cornea; details: in vivo
How it was run: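 A 5 mm corneal epithelial abrasion was made with a sterile trephine and the epithelium removed with a mini blade. Eyes were treated with saline, vancomycin 50 μg/mL, or agent 50 μg/mL. Wound closure was tracked over time from fluorescein-stained photographs of defect size.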

[5] = test system: Staphylococcus epidermidis; assay: Antibacterial activity against Staphylococcus epidermidis ATCC 12228 after 20 to 22 hrs by CLSI broth macro-dilution method
[6] = Selectivity index, ratio of HC50 for rabbit erythrocyte to MIC99 for methicillin-resistant Staphylococcus aureus DR68004; format: functional
[7] = Selectivity index, ratio of HC50 for rabbit erythrocyte to MIC99 for Enterococcus faecalis ATCC 29212; format: functional
[8] = Selectivity index, ratio of HC50 for rabbit erythrocyte to MIC99 for methicillin-resistant Staphylococcus aureus ATCC 700669; format: functional
[9] = test system: Enterococcus faecalis; assay: Antibacterial activity against Enterococcus faecalis ATCC 29212 after 20 to 22 hrs by multipassage resistance selection method; format: functional, organism-based
[10] = test system: Staphylococcus aureus; assay: Antibacterial activity against methicillin-resistant Staphylococcus aureus DM21455 assessed as reduction in viable count at 2 X MIC after 5 mins by surface-spread plate method relative to control; format: functional
[11] = Hemolytic activity against rabbit erythrocytes after 60 mins by spectrophotometric analysis; format: ADME, cell-based, Oryctolagus cuniculus, Erythrocyte
[12] = Selectivity ratio of HC50 for rabbit erythrocyte to MIC99 for Staphylococcus aureus ATCC 29213; format: functional
[13] = Selectivity index, ratio of HC50 for rabbit erythrocyte to MIC99 for methicillin-resistant Staphylococcus aureus DB57964/04; format: functional
[14] = test system: Staphylococcus aureus; assay: Antibacterial activity against Staphylococcus aureus ATCC 29737 after 20 to 22 hrs by CLSI broth macro-dilution method; format: functional
[15] = test system: Staphylococcus aureus; assay: Antibacterial activity against Staphylococcus aureus ATCC 6538 after 20 to 22 hrs by CLSI broth macro-dilution method; format: functional
[16] = test system: Staphylococcus aureus; assay: Antibacterial activity against Staphylococcus aureus ATCC 29213 after 20 to 22 hrs by CLSI broth macro-dilution method; format: functional
[17] = test system: Staphylococcus aureus; assay: Antimicrobial activity against Staphylococcus aureus DM4001 assessed as depolarization of bacterial membrane at 12.5 ug/ml by DiSC3-5-based cytoplasmic membrane depolarization assay; format: functional, organism-based
How it was run: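 Clinical S. aureus DM4001 was loaded with the membrane-potential dye DiSC3-5, which self-quenches in polarized membranes. Agent added at 12.5 μg/mL. Depolarization was read as the rise in fluorescence intensity (counts per second) over time.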

[18] = Dissociation constant, pKa of the compound; format: physicochemical
[19] = Selectivity index, ratio of HC50 for rabbit erythrocyte to MIC99 for Staphylococcus aureus 10:DB6506; format: functional
[20] = test system: Staphylococcus aureus; assay: Antibacterial activity against methicillin-resistant Staphylococcus aureus DM21455 assessed as reduction in viable count at 4 X MIC after 10 mins by surface-spread plate method relative to control; format: functional
[21] = test system: Enterococcus faecalis; assay: Antibacterial activity against Enterococcus faecalis ATCC 29212 after 20 to 22 hrs by CLSI broth macro-dilution method; format: functional
[22] = test system: Mus musculus; assay: Toxicity against wild type C57BL6 mouse assessed as corneal opacity at 400 ug/ml administered topically 5 times a day by Slit lamp photography; format: organism-based, Cornea; details: in vivo, topical_or_ocular
How it was run: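 Mouse eyes given topical drops five times per day at 400 μg/mL; cornea examined by slit lamp photography for clinical signs of toxicity and corneal opacity.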

[23] = Selectivity index, ratio of HC50 for rabbit erythrocyte to MIC99 for Staphylococcus aureus ATCC 6538P; format: functional
[24] = test system: Staphylococcus aureus; assay: Antimicrobial activity against Staphylococcus aureus DM4001 assessed as morphological changes by scanning electron microscopy relative to control; format: functional, organism-based
[25] = test system: Staphylococcus aureus; assay: Antibacterial activity against methicillin-resistant Staphylococcus aureus clinical isolate DM21455 after 20 to 22 hrs by CLSI broth macro-dilution method; format: functional
[26] = test system: Staphylococcus aureus; assay: Antibacterial activity against methicillin-resistant Staphylococcus aureus DM09808R obtained from eye isolate after 20 to 22 hrs by CLSI broth macro-dilution method; format: functional
[27] = Selectivity index, ratio of HC50 for rabbit erythrocyte to MIC99 for methicillin-resistant Staphylococcus aureus DM21595; format: functional
[28] = Selectivity ratio of HC50 for rabbit erythrocyte to MIC99 for methicillin-resistant Staphylococcus aureus clinical isolate DM21455; format: functional
[29] = Selectivity index, ratio of HC50 for rabbit erythrocyte to MIC99 for Staphylococcus aureus ATCC 29737; format: functional
[30] = test system: Staphylococcus aureus; assay: Antibacterial activity against methicillin-resistant Staphylococcus aureus DM21455 assessed as reduction in viable count after 5 to 10 mins by surface-spread plate method; format: functional, organism-based
[31] = test system: Staphylococcus aureus; assay: Antibacterial activity against methicillin-resistant Staphylococcus aureus ATCC […] after 20 to 22 hrs by CLSI broth macro-dilution method; format: functional
[32] = Partition coefficient, log P of the compound by HPLC analysis; format: physicochemical; details: octanol/water; read-out: logP
How it was run: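 Partition coefficient measured by HPLC following OECD guidelines for the testing of chemicals.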

[33] = test system: Staphylococcus aureus; assay: Antibacterial activity against methicillin-resistant Staphylococcus aureus DB57964/04 after 20 to 22 hrs by CLSI broth macro-dilution method; format: functional
[34] = Selectivity index, ratio of HC50 for rabbit erythrocyte to MIC99 for […] ATCC 12228; format: functional
[35] = Selectivity index, ratio of HC50 for rabbit erythrocyte to MIC99 for methicillin-resistant Staphylococcus aureus DR42412; format: functional
[36] = test system: Staphylococcus aureus; assay: Antibacterial activity against vancomycin-intermediate resistant Staphylococcus aureus 10:DB6506 after 20 to 22 hrs by multipassage resistance selection method; format: functional, organism-based
[37] = test system: Staphylococcus aureus; assay: Antibacterial activity against methicillin-resistant Staphylococcus aureus DR42412 obtained from sputum isolate after 20 to 22 hrs by CLSI broth macro-dilution method; format: functional
[38] = test system: Staphylococcus aureus; assay: Antibacterial activity against methicillin-resistant Staphylococcus aureus DM21455 assessed as log reduction in CFU at 0.5 X MIC to 1 X MIC after 2 hrs by surface-spread plate method relative to control; format: functional
[39] = test system: Staphylococcus aureus; assay: Antibacterial activity against vancomycin-intermediate resistant Staphylococcus aureus 10:DB6506 after 20 to 22 hrs by CLSI broth macro-dilution method; format: functional
[40] = test system: Staphylococcus aureus; assay: Antimicrobial activity against in Staphylococcus aureus assessed as disruption of bacterial membrane at 10 uM by fluorescence microscopy; format: functional, organism-based
How it was run: (§1)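 S. aureus DM4001 treated with 10 μM agent and incubated with the membrane-impermeant nucleic-acid dye SYTOX Green. Permeabilization was read as increased fluorescence intensity and confirmed by fluorescence microscopy counting green-stained cells.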

[41] = test system: Pseudomonas aeruginosa; assay: Antibacterial activity against Pseudomonas aeruginosa ATCC 27853 after 20 to 22 hrs by CLSI broth macro-dilution method; format: functional
[42] = test system: Staphylococcus aureus; assay: Antimicrobial activity against Staphylococcus aureus assessed as disruption of bacterial membrane at 10 uM by SYTOX green uptake assay; format: functional, organism-based; how it was run: as §1
[43] = test system: Enterococcus faecium; assay: Antibacterial activity against Streptococcus faecium ATCC 10541 after 20 to 22 hrs by CLSI broth macro-dilution method; format: functional
[44] = test system: Staphylococcus aureus; assay: Antibacterial activity against methicillin-resistant Staphylococcus aureus DM21455 after 20 to 22 hrs by multipassage resistance selection method; format: functional, organism-based
[45] = Selectivity index, ratio of HC50 for rabbit erythrocyte to MIC99 for methicillin-resistant Staphylococcus aureus DM09808R; format: functional
[46] = test system: Mus musculus; assay: Toxicity against wild type C57BL6 mouse at 50 mg/kg, ip after 24 hrs; format: organism-based; design: dose 50 mg/kg, route intraperitoneal; details: in vivo
How it was run: (§2)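 Mice received a single bolus injection, 25 mg/kg intravenous or 50 mg/kg intraperitoneal, with survival recorded at 24 h; 2 animals per route.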

[47] = test system: Staphylococcus aureus; assay: Antibacterial activity against methicillin-resistant Staphylococcus aureus DR68004 obtained from blood isolate after 20 to 22 hrs by CLSI broth macro-dilution method; format: functional
[48] = test system: Staphylococcus aureus; assay: Antibacterial activity against methicillin-resistant Staphylococcus aureus DM21595 obtained from wound isolate after 20 to 22 hrs by CLSI broth macro-dilution method; format: functional
[49] = test system: Staphylococcus aureus; assay: Antibacterial activity against Staphylococcus aureus ATCC 6538P after 20 to 22 hrs by CLSI broth macro-dilution method; format: functional
[50] = Selectivity index, ratio of HC50 for rabbit erythrocyte to MIC99 for Staphylococcus aureus ATCC 6538; format: functional
[51] = test system: Mus musculus; assay: Toxicity against wild type C57BL6 mouse at 25 mg/kg, iv after 24 hrs; format: organism-based; design: dose 25 mg/kg, route intravenous; details: in vivo; how it was run: as §2

CCN(CC)CCCCOc1cc2oc3cc(OCCCCN(CC)CC)c(OC)c(CC=C(C)C)c3c(=O)c2c(O)c1CC=C(C)C
Selectivity Index [1]: 100.5 | MIC [2]: 40 µg/mL (≈ 60.2 µM) | Activity [3]: Active | Activity [4]: Non-toxic | MIC [5]: 0.78 µg/mL (≈ 1.17 µM) | Selectivity Index [6]: 12.6 | Selectivity Index [7]: 25.1 | Selectivity Index [8]: 206.3 | Activity [9]: Active | Activity [10]: 99.9% | HC50 at 1 h [11]: 19.6 µM | Selectivity ratio [12]: 50.3 | Selectivity Index [13]: 25.1 | MIC [14]: 1.56 µg/mL (≈ 2.35 µM) | MIC [15]: 1.56 µg/mL (≈ 2.35 µM) | MIC99 [16]: 0.39 µg/mL (≈ 0.587 µM) | Activity [17]: Active | pKa [18]: 11 | Selectivity Index [19]: 25.1 | Activity [20]: 99.9% | MIC [21]: 0.78 µg/mL (≈ 1.17 µM) | Activity [22]: Non-toxic | Selectivity Index [23]: 25.1 | Activity [24]: Active | MIC99 [25]: 0.39 µg/mL (≈ 0.587 µM) | MIC [26]: 1.56 µg/mL (≈ 2.35 µM) | Selectivity Index [27]: 50.3 | Selectivity ratio [28]: 50.3 | Selectivity Index [29]: 12.6 | Activity [30]: Dose-dependent effect | MIC [31]: 0.095 µg/mL (≈ 0.143 µM) | logP [32]: 6.72 | MIC [33]: 0.78 µg/mL (≈ 1.17 µM) | Selectivity Index [34]: 25.1 | Selectivity Index [35]: 50.3 | Activity [36]: Active | MIC [37]: 0.39 µg/mL (≈ 0.587 µM) | FC [38]: 3 | MIC [39]: 0.78 µg/mL (≈ 1.17 µM) | Activity [40]: Active | MIC [41]: 50 µg/mL (≈ 75.2 µM) | Activity [42]: Active | MIC [43]: 0.195 µg/mL (≈ 0.293 µM) | Activity [44]: Active | Selectivity Index [45]: 12.6 | Activity [46]: Non-toxic | MIC [47]: 1.56 µg/mL (≈ 2.35 µM) | MIC [48]: 0.39 µg/mL (≈ 0.587 µM) | MIC [49]: 0.78 µg/mL (≈ 1.17 µM) | Selectivity Index [50]: 12.6 | Activity [51]: Non-toxic
